The test system of assay [1] is Radical scavenging activity. Description: Antioxidant activity assessed as DPPH radical scavenging activity after 30 mins. The class given is functional. Summed up:
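Test samples in DMSO were mixed with a 300 µM ethanolic DPPH solution and incubated at 37 °C.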
Background: DPPH is a stable violet radical that fades when it is reduced.

For assay [2], the system named is HCT-116. Description: Cytotoxicity against human HCT116 cells after 72 hrs by MTT assay. Format: functional, cell-based. The following applies: HCT-116, 72 h. Put shortly: (§1)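 About 30 000 cells per well were seeded in 96-well plates, and the medium was replaced once cultures reached 40% confluence.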
On the technique in general: Tetrazolium dyes change colour on reduction, which living cells bring about.

Assay [3] has as its system SW480. Put plainly: Cytotoxicity against human SW480 cells after 72 hrs by MTT assay. The class given is functional, cell-based. As to conditions: SW480, 72 h. Summed up:
as §1

pIC50: −log10 of the molar value.

The term pIC50 denotes the negative decadic logarithm of the IC50, by convention in mol/L.

Take `Oc1cc(O)c2c(c1)O[C@H](c1ccc(O)c(O)c1)[C@@H](O)C2` [CIANIDANOL]: the negative logarithm of the IC50 (pIC50) in assay [1] is 4.31.

As to `Oc1cc(O)c2c(c1)O[C@H](c1ccc(O)c(O)c1)[C@H](O)C2` [(-)-EPICATECHIN], in assay [1], the pIC50 is 4.31.

Take `COC(=O)[C@H]1O[C@@H](Oc2c(-c3ccc(O)c(O)c3)oc3cc(O)cc(O)c3c2=O)[C@H](O)[C@@H](O)[C@@H]1O`: the negative logarithm of the IC50 (pIC50) in assay [1] was 4.38.

In the case of `O=c1c(O)c(-c2ccc(O)cc2)oc2cc(O)cc(O)c12` [KAEMPFEROL], in assay [1], the pIC50 was 4.05.

In the case of `O=C(O)[C@H]1O[C@@H](Oc2c(O)cc(O)c3c(=O)cc(-c4ccc(O)cc4)oc23)[C@H](O)[C@@H](O)[C@@H]1O`, in assay [1], the negative logarithm of the IC50 (pIC50) is 4.17.

Regarding `O=C(O)[C@H]1O[C@@H](Oc2c(O)cc(O)c3c(=O)cc(-c4ccc(O)c(O)c4)oc23)[C@H](O)[C@@H](O)[C@@H]1O`, the pIC50 in assay [1] is 4.24.

In the case of `O=C(O)[C@H]1O[C@@H](Oc2c(-c3ccc(O)c(O)c3)oc3cc(O)cc(O)c3c2=O)[C@H](O)[C@@H](O)[C@@H]1O` [QUERCETIN GLUCURONIDE], the pIC50 in assay [1] is 4.35.

For the compound `COC(=O)[C@H]1O[C@@H](Oc2c(O)cc(O)c3c(=O)cc(-c4ccc(O)cc4)oc23)[C@H](O)[C@@H](O)[C@@H]1O`, the pIC50 in assay [1] is 4.16.

As to `O=c1c(O)c(-c2ccc(O)c(O)c2)oc2cc(O)cc(O)c12` [QUERCETIN], in assay [1], the pIC50 is 4.40.

`O=C(O)[C@H]1O[C@@H](Oc2c(O)cc(O)c3c(=O)cc(-c4ccc(O)c(O)c4)oc23)[C@H](O)[C@@H](OS(=O)(=O)O)[C@@H]1O` [THEOGRANDIN II]: the pIC50 is 3.84 in assay [2], 3.92 in assay [1] and 3.90 in assay [3].

In the case of `O=C(O)[C@H]1O[C@@H](Oc2c(O)cc(O)c3c(=O)cc(-c4ccc(O)cc4)oc23)[C@H](O)[C@@H](OS(=O)(=O)O)[C@@H]1O` [THEOGRANDIN I], the pIC50 in assay [2] was 3.69; in assay [1] it was 3.47; in assay [3], 3.79.

These data come from ChEMBL document CHEMBL1147254, “New bioactive polyphenols from Theobroma grandiflorum ("cupuaçu")” (J Nat Prod, 2003).
